Test results taken from EPA's CvTdb concentration-time database.
Where “and” joins values, the source holds several entries; their conditions need not be identical. Equal entries are not always repeated.

What was measured:
Rat [1] = experiment: concentration in blood after dosing; negative times count back from the end of exposure; conditions: dosed: 1,2-dichloroethane, inhalation, duration: 6 hr, Male, F344
rat [2] = experiment: as above; conditions: inhalation
human [3] = experiment: concentration in blood after dosing; negative times count back from the end of exposure; conditions: dosed: ethanol, inhalation, duration: 4 hr
Summary of the method: (§1)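 Points were largely digitised from plot screenshots with WebPlotDigitizer or otherwise copied from tables, and they remain in the units each source reported. They come from published in vivo toxicokinetic studies and two structured collections. Sampling and analytical methods follow each source and were often not reported.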

rat [4] = experiment: concentration in feces after dosing; conditions: dosed: benzo[a]pyrene, 200 mg/kg, iv, male, LIO
rat [5] = experiment: concentration in urine after dosing; conditions: dosed: benzo[a]pyrene, 200 mg/kg, iv, male, LIO
human [6] = experiment: concentration in expired air after dosing; negative times count back from the end of exposure; conditions: dosed: dichloromethane, inhalation, duration: 6 hr, male
Summary of the method: as §1

rat [7] = experiment: concentration in expired air after dosing; conditions: dosed: 1,1,1,2-tetrachloroethane, 352 ppm, inhalation, duration: 6 hr
rat [8] = experiment: concentration in blood after dosing; conditions: dosed: 1,2-Dichloroethane, 100 mg/kg, oral, male, Wistar

ClCCCl [1,2-dichloroethane]
concentration in blood [ng/mL], Rat [1]
Conditions	50 ppm	250 ppm
0.1443 h	815	24500
0.2313 h	664	–
0.2438 h	–	19700
0.3184 h	495	–
0.3308 h	–	15800
0.4925 h	239	12300
0.7413 h	131	8050
0.99 h	–	5340
1.488 h	–	1940
1.973 h	–	664
2.993 h	–	124
295 s	962	26800

concentration in blood, Rat [1], during exposure
Conditions	-18 s	-5.515 h	-5.005 h	-4.01 h	-3.015 h	-3.002 h
50 ppm	1360 ng/mL	476 ng/mL	926 ng/mL	1340 ng/mL	–	1340 ng/mL
250 ppm	30800 ng/mL	5840 ng/mL and 6640 ng/mL	11700 ng/mL	23600 ng/mL	29300 ng/mL	–

rat [2], dosed: 1,2-dichloroethane, duration: 6 hr, male
Conditions	concentration in blood [ng/mL]
-5.75 h, 200 ppm, Fischer-344, during exposure	768
-5.5 h, 200 ppm, Fischer-344, during exposure	1320
-5 h, 200 ppm, Fischer-344, during exposure	1920
-3 h, 200 ppm, Fischer-344, during exposure	3170
0 h, 200 ppm, Fischer-344	2940
0.1607 h, 150 ppm, Osborne-Mendel	3870
0.2398 h, 150 ppm, Osborne-Mendel	2830
0.25 h, 200 ppm, Fischer-344	851
0.3387 h, 150 ppm, Osborne-Mendel	2010
0.4969 h, 150 ppm, Osborne-Mendel	1320
0.665 h, 150 ppm, Osborne-Mendel	670
0.9913 h, 150 ppm, Osborne-Mendel	708
1.328 h, 150 ppm, Osborne-Mendel	279
258 s, 150 ppm, Osborne-Mendel	5010

rat [2], dosed: 1,2-dichloroethane, 150 ppm, duration: 6 hr, male, Osborne-Mendel, during exposure
Conditions	concentration in blood [ng/mL]
-27 s	9390
-5.001 h	5160
-3.34 h	8640
-2.005 h	8290

CCO [ethanol]
concentration in blood [ng/mL], human [3]
Conditions	female	male
0.4897 h, 125 ppm	60	62.3
0.4897 h, 250 ppm	–	101
0.4897 h, 450 ppm	158	201
0.4966 h, 750 ppm	299	227
0.4966 h, 1000 ppm	571	267
0.9954 h, 250 ppm	74.2	67.1
1.002 h, 125 ppm	42.9	40.8
1.002 h, 450 ppm	101	112
1.002 h, 750 ppm	153	94
1.002 h, 1000 ppm	248	142

concentration in blood [ng/mL], human [3], during exposure
Conditions	-33 s	-8 s	-4 h	-3.002 h	-2.995 h	-1.007 h	-1 h
125 ppm, female	–	179	35.6	165	–	–	158
125 ppm, male	–	196	36.9	165	–	–	196
250 ppm, female	451	–	78.9	374	–	445	–
250 ppm, male	–	–	42.9	468	–	457	–
450 ppm, female	1000	–	52.4	851	–	–	1000
450 ppm, male	1090	–	–	851	–	–	905
750 ppm, female	–	1620	65.5	–	1430	–	1860
750 ppm, male	–	2060	–	–	1770	–	1510
1000 ppm, female	2640	–	133	–	2300	–	2510
1000 ppm, male	2920	–	–	–	2810	–	2360

Oc1ccc2ccc3c4ccccc4cc4ccc1c2c43 [3-OH-BP]
Conditions	concentration in feces, rat [4] [µg/kg]	concentration in urine, rat [5] [µg/kg]
24 h	6.9	3.9
48 h	9.9	5.4
72 h	8.9	6.2
96 h	9.6	5
120 h	7.7	4.2
144 h	9.1	2.6
168 h	8.4	2.6
192 h	4	2.5
216 h	3.3	2.8
240 h	3.2	2.7
264 h	3.1	2.5
288 h	2.5	2.6
312 h	2.5	2.5
336 h	2.3	2.2
360 h	2.3	2.5

CCCCCC [n-hexane]
rat [2], dosed: n-hexane, 3000 ppm, duration: 6 hr
Conditions	concentration in blood [ng/mL]
0.4718 h	2220
0.9831 h	1920
1.99 h	1370
4.003 h	65.6
5.974 h	42.2
7.994 h	59.3
29 s	8420

rat [2], dosed: n-hexane, 3000 ppm, duration: 6 hr, during exposure
Conditions	concentration in blood [ng/mL]
-6 h	20.3
-5.509 h	7900
-5.025 h	8530
-4.008 h	9820
-3.002 h	9010
-2.005 h	9720

[C-]#[O+] [carbon monoxide]
concentration in expired air [ppm], human [6]
Conditions	100 ppm	350 ppm
0.083 h	17.1	34.6
0.25 h	16.2	32.5
0.5 h	15.8	32.6
1 h	15.7	33.3
1.5 h	14.9	32.3
2 h	14.6	30.9
3 h	11.8	26.8
4 h	10.8	25.1
6 h	10	21.2
8 h	9.1	16.9
16 h	6.8	11.8
24 h	4.3	5.6

concentration in expired air [ppm], human [6], during exposure
Conditions	-36 s	-6 h	-5.75 h	-5.5 h	-5 h	-4.5 h	-4 h	-3 h	-2 h	-1 h
100 ppm	16.8	3.8	5.3	5.8	7	8.1	9	10.7	13.1	15.3
350 ppm	36.1	4.2	6.5	7.6	10.5	13.3	16.1	20.9	25.9	31.1

CCCCCCCCC [nonane]
rat [2], dosed: nonane, duration: 4 hr
Conditions	concentration in blood [µg/g]
-83 s, 100 ppm, Fischer-344, during exposure	0.892
-71 s, 500 ppm, Fischer-344, during exposure	4.34
-56 s, 1000 ppm, Fischer-344, during exposure	16.8
-3.501 h, 500 ppm, Fischer-344, during exposure	2.02
-3.496 h, 1000 ppm, Fischer-344, during exposure	7.04
-3.494 h, 100 ppm, Fischer-344, during exposure	0.434
-3.003 h, 100 ppm, Fischer-344, during exposure	0.523
-2.994 h, 1000 ppm, Fischer-344, during exposure	6.96
-2.988 h, 500 ppm, Fischer-344, during exposure	2.21
-2.014 h, 1000 ppm, Fischer-344, during exposure	15.4
-2.009 h, 100 ppm, Fischer-344, during exposure	0.518
-2.007 h, 500 ppm, Fischer-344, during exposure	3.72
-1.02 h, 1000 ppm, Fischer-344, during exposure	17.2
-1.016 h, 100 ppm, Fischer-344, during exposure	0.672
-1.013 h, 500 ppm, Fischer-344, during exposure	3.57
0.1362 h, 1000 ppm, Fischer-344	11
0.1413 h, 100 ppm, Fischer-344	0.367
0.1425 h, 500 ppm, Fischer-344	2.81
0.2276 h, 100 ppm, Fischer-344	0.309
0.2331 h, 1000 ppm, Fischer-344	9.37
0.2405 h, 500 ppm, Fischer-344	1.93
0.4818 h, 1000 ppm, Fischer-344	5.11
0.4859 h, 100 ppm, Fischer-344	0.209
0.4867 h, 500 ppm, Fischer-344	1.77
0.9803 h, 500 ppm, Fischer-344	1.17
0.9804 h, 100 ppm, Fischer-344	0.115
0.9849 h, 1000 ppm, Fischer-344	4.34
1.969 h, 100 ppm, Fischer-344	0.0382
1.99 h, 500 ppm, Fischer-344	0.41
1.992 h, 1000 ppm, Fischer-344	2.37
2.984 h, 500 ppm, Fischer-344	0.368
2.985 h, 100 ppm, Fischer-344	0.0308
2.999 h, 1000 ppm, Fischer-344	1.47
3.992 h, 100 ppm, Fischer-344	0.0196
3.997 h, 1000 ppm, Fischer-344	0.691
4.002 h, 500 ppm, Fischer-344	0.255
198 s, 100 ppm, Fischer-344	0.432
217 s, 1000 ppm, Fischer-344	13.7
239 s, 500 ppm, Fischer-344	3.73

ClCC(Cl)(Cl)Cl [1,1,1,2-tetrachloroethane]
rat [7]
Conditions	concentration in expired air [ng/mL]
0.2586 h	89.8
0.5066 h	97.9
0.7323 h	90.1
0.7758 h	98.6
1.001 h	79.1
1.012 h	83.8
1.506 h	67.5
1.507 h	72.8
2.766 h	65.7
3.982 h	62.9
4.003 h	52
4.477 h	59.7
5.5 h	58.8
6.5 h	46.7
6.511 h	41.4
6.995 h	40.1
7.007 h	49.3
7.986 h	39.2
7.995 h	32.7
8.987 h	36.6
8.997 h	31
9.986 h	27
9.987 h	29.5

ClCCCl [1,2-Dichloroethane]
rat [8]
Conditions	concentration in blood [ng/mL]
0.1036 h	52400
0.1179 h	13300
0.132 h	43800
0.1651 h	12600
0.1867 h	44200
0.1921 h	12300
0.2321 h	11400
0.2347 h	43700
0.2763 h	39500
0.2876 h	11900
0.3244 h	38100
0.3422 h	11800
0.3792 h	37800
0.3969 h	11700
0.4271 h	38800
0.4374 h	11200
0.5094 h	37200
0.5261 h	10800
0.7703 h	31800
0.7778 h	9360
1.018 h	25700
1.028 h	6280
1.518 h	20100
1.525 h	4200
2.019 h	14600
2.026 h	4360
2.519 h	10500
2.525 h	3610
3.016 h	1910
3.027 h	7170
3.517 h	2720
3.527 h	4850
4.013 h	3030
4.015 h	1450
4.508 h	862
4.52 h	1720
5.001 h	703
5.014 h	1210
145 s	5240
247 s	58200
291 s	10900
